Experimental data reported in ChEMBL document CHEMBL1133135, “Grignard-mediated synthesis and preliminary biological evaluation of novel 3-substituted farnesyl diphosphate analogues” (Bioorg Med Chem Lett, 2000).

Legend:
[1] = target: Protein farnesyltransferase (Homo sapiens) (UniProt P49354+P49356); assay: Relative Vmax for Farnesyltransferase at 10 uM; type: protein-complex assay
Outline: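 Baculovirus-expressed, purified recombinant mammalian FTase in a continuous fluorometric assay with dansyl-GCVLS-OH peptide cosubstrate, testing each FPP analogue as alternative prenyl donor. Relative Vmax is the Vmax with analogue at 10 μM divided by the Vmax with FPP at 10 μM under the same conditions. Analogue concentrations were checked by phosphate analysis.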

[2] = system: CC(C)=CCC/C(C)=C/CC/C(=C/COP(=O)(O)OP(=O)(O)O)C1CCCC1; assay: Km for mammalian protein Farnesyltransferase expressed in baculovirus
[3] = system: CC(C)=CCC/C(C)=C/CC/C(C)=C/COP(=O)(O)OP(=O)(O)O

Row | Compound | Krel [1] | Km [2] [µM] | Km [3] [µM]
1 | C=C(C)/C(=C\COP(=O)(O)OP(=O)(O)O)CC/C=C(\C)CCC=C(C)C | 0 |  | 
2 | Protein farnesyltransferase (Homo sapiens) (from UniProt P49354+P49356) |  | 0.102 | 0.107
3 | CC(C)=CCC/C(C)=C/CC/C(=C/COP(=O)(O)OP(=O)(O)O)C1CCCC1 | 0.072 |  | 
4 | CC(C)=CCC/C(C)=C/CC/C(=C/COP(=O)(O)OP(=O)(O)O)c1ccc(F)cc1 | 0.002 |  | 
5 | CCC(C)/C(=C\COP(=O)(O)OP(=O)(O)O)CC/C=C(\C)CCC=C(C)C (configuration not stated) | 0 |  | 
6 | CC(C)=CCC/C(C)=C/CC/C(=C/COP(=O)(O)OP(=O)(O)O)C(C)C | 0.013 |  | 

Continued, in another order:

Row | Krel [1] | Compound | Km [2] [µM] | Km [3] [µM]
7 | 0.042 | CC(C)=CCC/C(C)=C/CC/C(=C/COP(=O)(O)OP(=O)(O)O)CC(C)(C)C |  | 
8 | 0 | CC(C)=CCC/C(C)=C/CC/C(=C/COP(=O)(O)OP(=O)(O)O)CC(C)C |  | 
9 | 0.078 | CCC/C(=C\COP(=O)(O)OP(=O)(O)O)CC/C=C(\C)CCC=C(C)C |  | 
10 | 0.053 | C=CC/C(=C\COP(=O)(O)OP(=O)(O)O)CC/C=C(\C)CCC=C(C)C |  | 
11 | 0.521 | C=C/C(=C\COP(=O)(O)OP(=O)(O)O)CC/C=C(\C)CCC=C(C)C |  | 
